Source: ChEMBL document CHEMBL1128448, “Synthesis and antifungal activity of new azole derivatives containing an N-acylmorpholine ring” (1995)
≈ marks a conversion by molar mass, not a printed value.

Columns and labels:
Candida albicans [1] = test: Evaluation of In vitro antifungal activity against Candida albicans ATCC 10231 by broth macro dilution method; type: functional
Method in brief: (§1)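 Yeast MIC and MFC by broth macrodilution per NCCLS M27-P in RPMI-1640 buffered with 0.165 M MOPS. Fluconazole in sterile water, other drugs in DMSO. C. parapsilosis ATCC 22019 is the reference strain in each run. MIC is the lowest concentration with turbidity ≤ the 80% inhibition standard. For MFC, 0.04 mL from clear tubes is plated on Sabouraud agar; MFC is the lowest concentration giving ≤1 colony.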

Kluyveromyces marxianus [2] = test: Evaluation of In vitro antifungal activity against yeasts by broth macro dilution method; type: functional; method in brief: as §1
Candida parapsilosis [3] = test: Evaluation of In vitro antifungal activity against Candida parapsilosis C74 by broth macro dilution method; type: functional; details: Lodderomyces parapsilosis; method in brief: as §1
Trichophyton benhamiae = test: In vitro evaluation of minimum inhibitory concentration against Trichophyton mentagrophytes 23; type: functional, Arthroderma benhamiae; details: Trichophyton benhamiae; read-out: MIC
Method in brief: (§2)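 Stocks are 800 μg/mL in 50% ethanol. Each plate gets 10 μL of inoculum at 10^5 cfu/mL. Incubation at 25 °C, 48 h for yeasts and 120 h for dermatophytes and molds. Organisms are ATCC strains or clinical isolates.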

Candida parapsilosis [4] = test: Evaluation of In vitro antifungal activity against Candida parapsilosis ATCC 22019 by broth macro dilution method; type: functional; details: Lodderomyces parapsilosis; method in brief: as §1
Mus sp. [5] = test: In vivo evaluation of % survival rate after peroral administration on 3rd day at dose 1 mg/kg; type: functional; details: Mus sp., po
Candida albicans [6] = test: Evaluation of In vitro antifungal activity against Candida albicans C56 by broth macro dilution method; type: functional; method in brief: as §1
Cryptococcus neoformans = test: Evaluation of In vitro antifungal activity against Cryptococcus neoformans 87 by broth macro dilution method; type: functional; method in brief: as §1
Trichophyton rubrum = test: In vitro evaluation of minimum inhibitory concentration against Trichophyton rubrum 90; type: functional; details: Trichophyton rubrum; read-out: MIC; method in brief: as §2
Mus sp. [7] = test: In vivo evaluation of % survival rate after peroral administration on 5th day at dose 1 mg/kg; type: functional; details: Mus sp., po
Candida albicans [8] = test: Evaluation of […] antifungal activity against Candida albicans 60 by broth macro dilution method; type: functional; method in brief: as §1
Mus sp. [9] = test: In vivo evaluation of % survival rate after peroral administration on 3rd day at dose 0.5 mg/kg; type: functional; details: route oral
Candida albicans [10] = test: Evaluation of In vitro antifungal activity against Candida albicans 406 by broth macro dilution method; type: functional; method in brief: as §1
Candida albicans [11] = test: Evaluation of In vitro antifungal activity against Candida albicans 60 by broth macro dilution method
Mus musculus = test: In vivo evaluation of % survival rate after peroral administration on 7th day at dose 0.5 mg/kg; type: functional; details: Mus musculus, po
Candida albicans [12] = test: Evaluation of In vitro antifungal activity against Candida albicans 31 by broth macro dilution method; type: functional; method in brief: as §1
Candida parapsilosis [13] = test: Evaluation of In vitro antifungal activity against Candida parapsilosis 2.07 by broth macro dilution method; type: functional; details: Lodderomyces parapsilosis; method in brief: as §1
Aspergillus flavus = test: In vitro evaluation of minimum inhibitory concentration against Aspergillus flavus 19; type: functional; details: Aspergillus flavus; read-out: MIC; method in brief: as §2
[14] = tested on: Meyerozyma guilliermondii; test: Evaluation of In vitro antifungal activity against Candida guilliermondii 26 by broth macro dilution method; type: functional; method in brief: as §1
Mus sp. [15] = test: In vivo evaluation of % survival rate after peroral administration on 7th day at dose 1 mg/kg; type: functional; details: Mus sp., po
Pichia kudriavzevii [16] = test: In vitro evaluation of minimum inhibitory concentration against Candida krusei 70; type: functional; details: Pichia kudriavzevii; read-out: MIC; method in brief: as §2
Mus sp. [17] = test: In vivo evaluation of % survival rate after peroral administration on 9th day at dose 0.5 mg/kg; type: functional; details: Mus sp., po
Microsporum canis = test: In vitro evaluation of minimum inhibitory concentration against Microsporum canis 47; type: functional; details: Microsporum canis; read-out: MIC; method in brief: as §2
Candida albicans [18] = test: Evaluation of In vitro antifungal activity against Candida albicans C52 by broth macro dilution method; type: functional; method in brief: as §1
Candida parapsilosis [19] = test: In vitro evaluation of minimum inhibitory concentration against Candida parapsilosis 61; type: functional; details: Lodderomyces parapsilosis; read-out: MIC; method in brief: as §2
Candida albicans [20] = test: Evaluation of In vitro antifungal activity against Candida albicans 76 by broth macro dilution method; type: functional; method in brief: as §1
Candida albicans [21] = test: In vitro evaluation of minimum inhibitory concentration against Candida albicans 76; type: functional; details: Candida albicans; read-out: MIC; method in brief: as §2
Candida tropicalis [22] = test: Evaluation of In vitro antifungal activity against Candida tropicalis 2.11 by broth macro dilution method; type: functional; method in brief: as §1
Candida parapsilosis [23] = test: Evaluation of In vitro antifungal activity against Candida parapsilosis ATCC 141095 by broth macro dilution method; type: functional; details: Lodderomyces parapsilosis; method in brief: as §1
Nannizzia gypsea = test: In vitro evaluation of minimum inhibitory concentration against Microsporum gypseum 22; type: functional; details: Nannizzia gypsea; read-out: MIC; method in brief: as §2
Mus sp. [24] = test: In vivo evaluation of % survival rate after peroral administration on 5th day at dose 0.5 mg/kg; type: functional; details: route oral
Nakaseomyces glabratus = test: Evaluation of In vitro antifungal activity against Torulopsis glabrata 78 by broth macro dilution method; type: functional; method in brief: as §1
Candida parapsilosis [25] = test: Evaluation of In vitro antifungal activity against Candida parapsilosis C292 by broth macro dilution method; type: functional; details: Lodderomyces parapsilosis; method in brief: as §1
Pichia kudriavzevii [26] = test: Evaluation of In vitro antifungal activity against Candida krusei C64 by broth macro dilution method; type: functional; method in brief: as §1
Pichia kudriavzevii [27] = test: Evaluation of In vitro antifungal activity against Candida krusei 70 by broth macro dilution method; type: functional; method in brief: as §1
Candida tropicalis [28] = test: Evaluation of In vitro antifungal activity against Candida tropicalis 50 by broth macro dilution method; type: functional; method in brief: as §1
Mus sp. [29] = test: In vivo evaluation of % survival rate after peroral administration on 9th day at dose 1 mg/kg; type: functional; details: Mus sp., po
Kluyveromyces marxianus [30] = test: Evaluation of In vitro antifungal activity against Candida pseudotropicalis ATCC 28838 by broth macro dilution method; type: functional; method in brief: as §1
Aspergillus fumigatus = test: In vitro evaluation of minimum inhibitory concentration against Aspergillus fumigatus 33; type: functional; details: Aspergillus fumigatus; read-out: MIC; method in brief: as §2
Rattus norvegicus = test: In vivo evaluation of antifungal activity against vaginal candidosis in rat at dose 0.25 mg/kg on 15th day; type: functional
Method in brief: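 Groups of 10 female Wistar rats given estradiol 25 mg/kg sc on day -5, infected intravaginally with C. albicans by sterile swab on day 0; infection confirmed on day 3 by swab culture (TSB, then Sabouraud agar). Oral dosing once daily on days 3, 4, 5; vehicle controls. Vaginal swabs cultured on days 10 and 15; read-out % cured (culture-negative).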

Aspergillus niger = test: In vitro evaluation of minimum inhibitory concentration against Aspergillus niger 18; type: functional; details: Aspergillus niger; read-out: MIC; method in brief: as §2
[31] = tested on: Meyerozyma guilliermondii; test: In vitro evaluation of minimum inhibitory concentration against Candida guilliermondii 26; type: functional; details: Meyerozyma guilliermondii; read-out: MIC; method in brief: as §2

OC(Cn1cncn1)(Cn1cncn1)c1ccc(F)cc1F [FLUCONAZOLE]
MFC (Candida albicans [1]): > 64 µg/mL | MIC (Candida albicans [1]): 2 µg/mL (≈ 6.53 µM) | MIC (Kluyveromyces marxianus [2]): 0.5 µg/mL (≈ 1.63 µM) | MFC (Candida parapsilosis [3]): 2 µg/mL (≈ 6.53 µM) | MIC (Candida parapsilosis [3]): 0.25 µg/mL (≈ 0.816 µM) | MIC (Trichophyton benhamiae): > 80 µg/mL | MFC (Candida parapsilosis [4]): > 64 µg/mL | MIC (Candida parapsilosis [4]): 4 µg/mL (≈ 13.1 µM) | survival at 1 mg/kg (Mus sp. [5]): 100% | MFC (Candida albicans [6]): > 64 µg/mL | MIC (Candida albicans [6]): 0.5 µg/mL (≈ 1.63 µM) | MFC (Cryptococcus neoformans): > 64 µg/mL | MIC (Cryptococcus neoformans): 8 µg/mL (≈ 26.1 µM) | MIC (Trichophyton rubrum): > 80 µg/mL | survival at 1 mg/kg (Mus sp. [7]): 96% | MIC (Candida albicans [8]): 0.5 µg/mL (≈ 1.63 µM) | survival at 0.5 mg/kg (Mus sp. [9]): 100% | MFC (Candida albicans [10]): > 64 µg/mL | MIC (Candida albicans [10]): 0.25 µg/mL (≈ 0.816 µM) | MFC (Candida albicans [11]): > 64 µg/mL | survival at 0.5 mg/kg (Mus musculus): 20% | MFC (Candida albicans [12]): > 64 µg/mL | MIC (Candida albicans [12]): 0.25 µg/mL (≈ 0.816 µM) | MFC (Candida parapsilosis [13]): > 64 µg/mL | MIC (Candida parapsilosis [13]): 1 µg/mL (≈ 3.27 µM) | MIC (Aspergillus flavus): > 80 µg/mL | MIC [14]: 8 µg/mL (≈ 26.1 µM) | survival at 1 mg/kg (Mus sp. [15]): 52% | MIC (Pichia kudriavzevii [16]): > 80 µg/mL | survival at 0.5 mg/kg (Mus sp. [17]): 10% | MIC (Microsporum canis): > 80 µg/mL | MFC (Candida albicans [18]): > 64 µg/mL | MIC (Candida albicans [18]): 0.25 µg/mL (≈ 0.816 µM) | MIC (Candida parapsilosis [19]): 20 µg/mL (≈ 65.3 µM) | MFC (Candida albicans [20]): > 64 µg/mL | MIC (Candida albicans [20]): 0.25 µg/mL (≈ 0.816 µM) | MIC (Candida albicans [21]): 40 µg/mL (≈ 131 µM) | MFC (Candida tropicalis [22]): > 64 µg/mL | MIC (Candida tropicalis [22]): 1 µg/mL (≈ 3.27 µM) | MFC (Candida parapsilosis [23]): > 64 µg/mL | MIC (Candida parapsilosis [23]): 2 µg/mL (≈ 6.53 µM) | MIC (Nannizzia gypsea): > 80 µg/mL | survival at 0.5 mg/kg (Mus sp. [24]): 90% | MFC (Nakaseomyces glabratus): > 64 µg/mL | MIC (Nakaseomyces glabratus): 32 µg/mL (≈ 104 µM) | MFC (Candida parapsilosis [25]): > 64 µg/mL | MIC (Candida parapsilosis [25]): 1 µg/mL (≈ 3.27 µM) | MFC (Pichia kudriavzevii [26]): > 64 µg/mL | MIC (Pichia kudriavzevii [26]): 64 µg/mL (≈ 209 µM) | MFC (Pichia kudriavzevii [27]): > 64 µg/mL | MIC (Pichia kudriavzevii [27]): 32 µg/mL (≈ 104 µM) | MFC (Candida tropicalis [28]): > 64 µg/mL | MIC (Candida tropicalis [28]): 8 µg/mL (≈ 26.1 µM) | survival at 1 mg/kg (Mus sp. [29]): 6% | MFC (Kluyveromyces marxianus [30]): 32 µg/mL (≈ 104 µM) | MIC (Aspergillus fumigatus): > 80 µg/mL | Cure rate (Rattus norvegicus): 25% | MIC (Aspergillus niger): > 80 µg/mL | MIC [31]: 10 µg/mL (≈ 32.7 µM)
